Data taken from ChEMBL document CHEMBL3112586, “Synthesis of neolignans as microtubule stabilisers” (Bioorg Med Chem, 2014).
Active and inactive are the calls of the source. No cut-off for these calls is given here.

Key:
Mus musculus [1] = test: Toxicity in Swiss albino mouse assessed as change in neutrophil count at 5 to 1000 mg/kg, po relative to control; type: organism-based; set-up: dose 5-1000 mg/kg, route oral; details: in vivo
Mus musculus [2] = test: Toxicity in Swiss albino mouse assessed as change in SGOT level at 1000 mg/kg, po (reference value: 25.27 +/- 1.32 U/L); type: organism-based; set-up: dose 1000 mg/kg, route oral; details: in vivo
Mus musculus [3] = test: Toxicity in Swiss albino mouse assessed as change in RBC count at 50 mg/kg, po (reference value: 5.43 +/- 0.27 million/mm'3); type: organism-based; set-up: dose 50 mg/kg, route oral; details: in vivo
Mus musculus [4] = test: Toxicity in Swiss albino mouse assessed as change in ALKP level at 1000 mg/kg, po (reference value: 218.67 +/- 12.43 U/L); type: organism-based; set-up: dose 1000 mg/kg, route oral; details: in vivo
Mus musculus [5] = test: Toxicity in Swiss albino mouse assessed as change in albumin level at 1000 mg/kg, po (reference value: 3.35 +/- 0.51 g/dL); type: organism-based; set-up: dose 1000 mg/kg, route oral; details: in vivo
Homo sapiens = species on record: Homo sapiens; test: Induction of microtubule stabilization (unknown origin) at 4 to 20 uM
Mus musculus [6] = test: Toxicity in Swiss albino mouse assessed as change in triglyceride level at 1000 mg/kg, po (reference value: 121.45 +/- 24.02 mg/dL); type: organism-based; set-up: dose 1000 mg/kg, route oral; details: in vivo
Mus musculus [7] = test: Toxicity in Swiss albino mouse assessed as change in creatinine level at 1000 mg/kg, po (reference value: 0.63 +/- 0.18 mg/dL); type: organism-based; set-up: dose 1000 mg/kg, route oral; details: in vivo
Mus musculus [8] = test: Toxicity in Swiss albino mouse assessed as change in basophil count at 5 to 1000 mg/kg, po relative to control; type: organism-based; set-up: dose 5-1000 mg/kg, route oral; details: in vivo
Mus musculus [9] = test: Toxicity in Swiss albino mouse assessed as change in ALKP level at 50 mg/kg, po (reference value: 218.67 +/- 12.43 U/L); type: organism-based; set-up: dose 50 mg/kg, route oral; details: in vivo
Mus musculus [10] = test: Toxicity in Swiss albino mouse assessed as change in creatinine level at 5 mg/kg, po (reference value: 0.63 +/- 0.18 mg/dL); type: organism-based; set-up: dose 5 mg/kg, route oral; details: in vivo
Mus musculus [11] = test: Toxicity in Swiss albino mouse assessed as change in albumin level at 300 mg/kg, po (reference value: 3.35 +/- 0.51 g/dL); type: organism-based; set-up: dose 300 mg/kg, route oral; details: in vivo
Mus musculus [12] = test: Toxicity in Swiss albino mouse assessed as change in WBC count at 300 mg/kg, po (reference value: 14.2 +/- 7.49 X 10^3/mm'3); type: organism-based; set-up: dose 300 mg/kg, route oral; details: in vivo
MCF7 [13] = test: Cytotoxicity against human MCF7 cells after 24 hrs by MTT assay; type: functional, cell-based; details: MCF7, 24 h
Method in brief: (§1)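 Cells in DMEM, 10% FBS, 37 °C, 5% CO2, plated and incubated 24 h; compounds diluted in phenol-red-free DMEM with 0.5% FBS, vehicle control; after exposure, MTT (5 mg/mL stock) added 3 h, formazan dissolved in DMSO, absorbance 570 nm; IC50 derived; podophyllotoxin and tamoxifen positive controls.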

MCF7 [14] = test: Cell cycle arrest in human MCF7 cells assessed as accumulation at G2 phase at 5 to 30 uM after 24 hrs by propidium iodide staining-based FACS analysis; type: functional
Method in brief: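 MCF-7 in DMEM, 10% FBS, 37 °C, 5% CO2; treated 24 h, harvested, washed cold PBS, resuspended 2 × 10⁶ cells/ml, fixed absolute ethanol, RNase A treated, propidium iodide (50 µg/mL) 30 min room temperature; DNA content by flow cytometry; phase distribution versus untreated control.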

Mus musculus [15] = test: Toxicity in Swiss albino mouse assessed as relative liver weight at 5 to 1000 mg/kg, po relative to control; type: organism-based; set-up: dose 5-1000 mg/kg, route oral; details: in vivo
Method in brief: (§2)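 One oral dose (5–1000 mg/kg; DMSO then 0.7% carboxymethyl cellulose vehicle; controls vehicle-only) was given to groups of 6 mice (3 male, 3 female). On day 7 the animals were sacrificed and necropsied for gross pathology. Absolute and relative weights of vital organs were recorded and compared with control.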

Mus musculus [16] = test: Toxicity in Swiss albino mouse assessed as change in RBC count at 1000 mg/kg, po (reference value: 5.43 +/- 0.27 million/mm'3); type: organism-based; set-up: dose 1000 mg/kg, route oral; details: in vivo
Mus musculus [17] = test: Toxicity in Swiss albino mouse assessed as relative heart weight at 5 to 1000 mg/kg, po relative to control; type: organism-based; set-up: dose 5-1000 mg/kg, route oral; details: in vivo; method in brief: as §2
Mus musculus [18] = test: Toxicity in Swiss albino mouse assessed as relative brain weight at 5 to 1000 mg/kg, po relative to control; type: organism-based; set-up: dose 5-1000 mg/kg, route oral; details: in vivo; method in brief: as §2
Mus musculus [19] = test: Toxicity in Swiss albino mouse assessed as morbidity at 5 to 1000 mg/kg, po; type: organism-based; set-up: dose 5-1000 mg/kg, route oral; details: in vivo
Method in brief: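 Swiss albino mice (3 male, 3 female per group, 20-25 g) were given one oral dose of 5, 50, 300 or 1000 mg/kg in DMSO/0.7% carboxymethyl cellulose, or vehicle. Mortality and signs of ill health were checked hourly on the dosing day, then daily for 7 days. Checks covered skin, mucous membranes, eyes, secretions, lachrymation, pilo-erection, respiration, gait, posture and response to handling.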

Mus musculus [20] = test: Toxicity in Swiss albino mouse assessed as change in body weight at 300 mg/kg, po (reference value: 24.5 +/- 0.76 g); type: organism-based; set-up: dose 300 mg/kg, route oral; details: in vivo
Mus musculus [21] = test: Toxicity in Swiss albino mouse assessed as change in serum protein level at 300 mg/kg, po (reference value: 1.11 +/- 0.14 mg/ml); type: organism-based; set-up: dose 300 mg/kg, route oral; details: in vivo
Mus musculus [22] = test: Toxicity in Swiss albino mouse assessed as change in ALKP level at 300 mg/kg, po (reference value: 218.67 +/- 12.43 U/L); type: organism-based; set-up: dose 300 mg/kg, route oral; details: in vivo
Mus musculus [23] = test: Toxicity in Swiss albino mouse assessed as change in ALKP level at 5 mg/kg, po (reference value: 218.67 +/- 12.43 U/L); type: organism-based; set-up: dose 5 mg/kg, route oral; details: in vivo
Mus musculus [24] = test: Toxicity in Swiss albino mouse assessed as change in creatinine level at 300 mg/kg, po (reference value: 0.63 +/- 0.18 mg/dL); type: organism-based; set-up: dose 300 mg/kg, route oral; details: in vivo
Mus musculus [25] = test: Toxicity in Swiss albino mouse assessed as absolute lungs weight at 5 to 1000 mg/kg, po relative to control; type: organism-based; set-up: dose 5-1000 mg/kg, route oral; details: in vivo
Mus musculus [26] = test: Toxicity in Swiss albino mouse assessed as absolute kidney weight at 5 to 1000 mg/kg, po relative to control; type: organism-based; set-up: dose 5-1000 mg/kg, route oral; details: in vivo
Mus musculus [27] = test: Toxicity in Swiss albino mouse assessed as change in total haemoglobin level at 50 mg/kg, po (reference value: 11.39 +/- 0.84 g/dL); type: organism-based; set-up: dose 50 mg/kg, route oral; details: in vivo
Mus musculus [28] = test: Toxicity in Swiss albino mouse assessed as change in triglyceride level at 5 mg/kg, po (reference value: 121.45 +/- 24.02 mg/dL); type: organism-based; set-up: dose 5 mg/kg, route oral; details: in vivo
MDA-MB-231 [29] = test: Cytotoxicity against human MDA-MB-231 cells after 24 hrs by MTT assay; type: functional, cell-based; details: MDA-MB-231, 24 h; method in brief: as §1
Mus musculus [30] = test: Toxicity in Swiss albino mouse assessed as change in albumin level at 50 mg/kg, po (reference value: 3.35 +/- 0.51 g/dL); type: organism-based; set-up: dose 50 mg/kg, route oral; details: in vivo
Mus musculus [31] = test: Toxicity in Swiss albino mouse assessed as absolute spleen weight at 5 to 1000 mg/kg, po relative to control; type: organism-based; set-up: dose 5-1000 mg/kg, route oral; details: in vivo
MDA-MB-231 [32] = test: Cell cycle arrest in human MDA-MB-231 cells at 5 to 30 uM after 24 hrs by propidium iodide staining-based FACS analysis; type: functional
Method in brief: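 MDA-MB-231 grown in DMEM with 10% FBS at 37 °C, 5% CO2; 24 h treatment, then cold-PBS wash, 2 × 10⁶ cells/ml, absolute-ethanol fixation, RNase A, propidium iodide 50 µg/mL for 30 min at room temperature; flow cytometric DNA content, sub-diploid fraction scored.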

`CCOC(=O)/C=C/c1ccc(O)c(/C(=C/c2ccc(O)cc2)C(=O)OCC)c1` was tested. Which Activity (Mus musculus [1]) did it give?
Its Activity is “Non-toxic”.

What about the Activity (Mus musculus [2]) of the same molecule?
Its Activity is 53.29 U/L.

What about the Activity (Mus musculus [3]) of the same molecule?
Its Activity is 5.58 million/mm3.

And the Activity (Mus musculus [4])?
The Activity was 143.89 U/L.

And the Activity (Mus musculus [5])?
The Activity was 3.86 g/dL.

What about the Activity (Homo sapiens) of the same molecule?
The Activity was “Active”.

What about the Activity (Mus musculus [6]) of the same molecule?
Its Activity is 156.83 mg/dL.

What about the Activity (Mus musculus [7]) of the same molecule?
Its Activity is 1.87 mg/dL.

What about the Activity (Mus musculus [8]) of the same molecule?
Its Activity is “Non-toxic”.

What about the Activity (Mus musculus [9]) of the same molecule?
The Activity was 234.14 U/L.

What about the Activity (Mus musculus [10]) of the same molecule?
The Activity was 1.05 mg/dL.

And the Activity (Mus musculus [11])?
The Activity was 2.59 g/dL.

What about the Activity (Mus musculus [12]) of the same molecule?
The Activity was 13.76 ×10³ /mm3.

And the IC50 (MCF7 [13])?
The IC50 was 12 µM.

And the Activity (MCF7 [14])?
The Activity was “Active”.

And the Activity (Mus musculus [15])?
Its Activity is “Non-toxic”.

What about the Activity (Mus musculus [16]) of the same molecule?
The Activity was 5.15 million/mm3.

And the Activity (Mus musculus [17])?
The Activity was “Non-toxic”.

What about the Activity (Mus musculus [18]) of the same molecule?
The Activity was “Non-toxic”.

And the Activity (Mus musculus [19])?
Its Activity is “Non-toxic”.

What about the Activity (Mus musculus [20]) of the same molecule?
Its Activity is 25 g.

What about the Activity (Mus musculus [21]) of the same molecule?
The Activity was 0.92 mg/mL.

And the Activity (Mus musculus [22])?
Its Activity is 217.42 U/L.

What about the Activity (Mus musculus [23]) of the same molecule?
The Activity was 227.47 U/L.

What about the Activity (Mus musculus [24]) of the same molecule?
Its Activity is 0.79 mg/dL.

And the Activity (Mus musculus [25])?
Its Activity is “Non-toxic”.

And the Activity (Mus musculus [26])?
Its Activity is “Non-toxic”.

What about the Activity (Mus musculus [27]) of the same molecule?
The Activity was 10.67 g/dL.

And the Activity (Mus musculus [28])?
Its Activity is 106.46 mg/dL.

What about the IC50 (MDA-MB-231 [29]) of the same molecule?
Its IC50 is 15 µM.

And the Activity (Mus musculus [30])?
The Activity was 2.76 g/dL.

And the Activity (Mus musculus [31])?
The Activity was “Non-toxic”.

And the Activity (MDA-MB-231 [32])?
Its Activity is “inactive”.
